Results of several laboratories.
Protocols differ between the studies behind these lines.
Target: Serine/threonine-protein kinase Nek9 (NEK9, Homo sapiens, UniProt Q8TD19)
One construct used (Q8TD19 1-979): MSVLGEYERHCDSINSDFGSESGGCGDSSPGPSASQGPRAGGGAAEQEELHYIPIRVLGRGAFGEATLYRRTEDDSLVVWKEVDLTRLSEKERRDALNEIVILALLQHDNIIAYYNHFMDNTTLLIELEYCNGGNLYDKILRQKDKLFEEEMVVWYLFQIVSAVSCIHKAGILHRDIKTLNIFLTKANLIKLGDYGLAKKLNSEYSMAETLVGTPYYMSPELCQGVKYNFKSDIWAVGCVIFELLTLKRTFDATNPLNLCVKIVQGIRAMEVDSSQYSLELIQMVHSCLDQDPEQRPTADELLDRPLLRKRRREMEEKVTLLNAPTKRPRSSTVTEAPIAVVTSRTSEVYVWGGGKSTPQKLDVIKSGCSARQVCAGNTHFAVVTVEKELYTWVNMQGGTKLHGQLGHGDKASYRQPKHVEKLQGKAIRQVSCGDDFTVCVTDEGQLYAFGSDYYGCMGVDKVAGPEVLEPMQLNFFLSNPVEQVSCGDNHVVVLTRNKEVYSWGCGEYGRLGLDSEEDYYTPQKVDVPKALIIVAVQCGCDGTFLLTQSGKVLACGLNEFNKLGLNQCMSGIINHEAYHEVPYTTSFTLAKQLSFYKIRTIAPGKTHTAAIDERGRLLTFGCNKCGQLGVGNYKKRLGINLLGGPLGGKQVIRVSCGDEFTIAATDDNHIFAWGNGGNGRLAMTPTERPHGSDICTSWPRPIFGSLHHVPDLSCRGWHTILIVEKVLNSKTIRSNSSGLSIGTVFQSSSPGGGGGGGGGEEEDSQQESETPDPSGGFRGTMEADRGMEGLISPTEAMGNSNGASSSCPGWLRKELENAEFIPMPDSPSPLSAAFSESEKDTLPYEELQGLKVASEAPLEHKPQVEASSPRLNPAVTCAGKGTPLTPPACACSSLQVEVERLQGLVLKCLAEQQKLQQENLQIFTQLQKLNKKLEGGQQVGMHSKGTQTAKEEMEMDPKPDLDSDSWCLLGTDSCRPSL

Structure (SMILES) | effect on | action | method | cells | concentration | endpoint | value
Cn1cncc1[C@](O)(COc1ccc(C#N)cc1-c1ccc(OC(F)(F)F)cc1)c1ccc(C#N)cc1 | cell-free assay |  | competition with immobilised ligand |  | 1 µM | remaining binding | 72%
Cn1cc(-c2cccc(N3CCc4c(sc5c4CC(C)(C)C5)C3=O)c2CO)cc(Nc2ccncn2)c1=O | enzyme activity | inhibitor |  |  | 1 µM | inhibition | -1%
O=c1[nH]c2ccccc2n1C1CCN(Cc2ccc(-c3[nH]c4cc5ncnc5cc4nc3-c3ccccc3)cc2)CC1 | cell-free assay |  |  |  | 0.5 µM | remaining signal | 99.2%
COc1ncccc1-c1cnn2ccc(N3CCN(C(=O)OC(C)C)CC3)nc12 | binding |  | competition with immobilised ligand |  | 1 µM | remaining binding | 100%
Cn1cc(-c2cc(F)cc(N3CCn4c(cc5c4CCCC5)C3=O)c2CO)cc(Nc2ccc(N3CCN(C4COC4)CC3)cn2)c1=O | enzyme activity | inhibitor |  |  | 0.1 µM | inhibition | 6%
Nc1ncc(-c2nc(N3CCOCC3)nc(N3CCOCC3)n2)c(C(F)F)n1 | binding |  | competition with immobilised ligand |  | 10 µM | remaining binding | 92%
CCN1CCN(Cc2ccc(NC(=O)c3ccc(C)c(Oc4ccnc5[nH]ccc45)c3)cc2C(F)(F)F)CC1 | target engagement in cells | inhibitor | chemoproteomics | Huh-7 | 10 µM | inhibition | -10.9%
CC(C)(C)c1cc(C=C(C#N)C#N)cc(Br)c1O | enzyme activity | inhibitor |  |  | 0.5 µM | remaining activity | 103%
